Results published in ChEMBL document CHEMBL6071151, “Discovery of Inhibitors Targeting Protein-Protein Interaction between Bacterial RNA Polymerase and NusG as Novel Antimicrobials” (J Med Chem, 2024).
Converted amounts (≈) assume the structure as drawn. The source made the active and inactive calls.

Assays:
[1] = system: Staphylococcus aureus; assay: Antimicrobial activity against community-associated methicillin-resistant Staphylococcus aureus USA300 assessed as reduction in bacterial count at 1 times MIC measured after 4 to 6 hrs by time-kill assay; type: functional, organism-based; details: time 4-6 hrs
Procedure, shortened: (§1)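 S. aureus (ATCC 25923 or CA-MRSA USA300) in log phase suspended at about 1.5×10^6 CFU/mL in CA-MHB containing compound at multiples of MIC, with a drug-free broth control. Cultures held at 37 °C, aerobic, shaking at 180 rpm. Samples taken at 0, 2, 4 and 6 h, 10-fold diluted in PBS and spotted on Columbia blood agar. Colonies counted after overnight 37 °C as CFU/mL. Triplicate.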

[2] = system: Klebsiella pneumoniae; assay: Antimicrobial activity against Klebsiella pneumoniae ATCC 700603 assessed as reduction in microbial growth measured after 20 hrs by CLSI based broth microdilution method; type: functional
Procedure, shortened: (§2)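 Broth microdilution per CLSI in cation-adjusted Mueller-Hinton broth. Two-fold serial dilutions from 256 to 0.25 μg/mL, inoculum about 5 × 10⁵ CFU/mL. Read after 20 h at 37 °C. MIC is the lowest concentration with no visible growth. Run in duplicate.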

[3] = system: Acinetobacter baumannii; assay: Antimicrobial activity against Acinetobacter baumannii ATCC 19606 assessed as reduction in microbial growth measured after 20 hrs by CLSI based broth microdilution method; type: functional; procedure, shortened: as §2
[4] = system: Staphylococcus aureus; assay: Antimicrobial activity against Staphylococcus aureus ATCC 29213 assessed as reduction in microbial growth measured after 20 hrs by CLSI based broth microdilution method; type: functional; procedure, shortened: as §2
[5] = Inhibition of Bacillus subtilis LgBiT-fused NusG/C-terminal SmBit fused […] CH protein-protein interaction using […] incubated for 20 mins by luminescence based analysis
Procedure, shortened: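 Split-nanoluciferase competition assay with His-tagged proteins expressed in E. coli BL21(DE3) and Ni-purified. C-SmBiT-β'CH (250 nM in PBS) was preincubated with compound for 10 min at 37 °C. N-LgBiT-NusG (250 nM in PBS) was then added and incubated 10 min at 37 °C. Nano-Glo substrate was added and luminescence read. IC50 determined. Triplicate with technical repeats.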

[6] = system: Enterococcus faecalis; assay: Antimicrobial activity against Enterococcus faecalis ATCC 19433 assessed as reduction in microbial growth measured after 20 hrs by CLSI based broth microdilution method; type: functional; procedure, shortened: as §2
[7] = system: Bacillus subtilis; assay: Antibacterial activity against Bacillus Subtilis assessed as bacterial transcription by measuring delocalization of NusG at 1 time MIC incubated for 30 mins by epifluorescence microscopy based analysis; type: functional, organism-based
Procedure, shortened: (§3)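 B. subtilis reporter strains expressing GFP fusions, grown overnight on selective LB agar at 37 °C, then overnight in LB with selective antibiotic and xylose, 37 °C, 180 rpm. Cells mounted on 1.2% agarose, imaged by epifluorescence with 100×/1.45 oil objective, FITC (525/50) filter.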

[8] = system: Staphylococcus aureus; assay: Antimicrobial activity against Staphylococcus aureus ATCC 25923 measuring eradication of bacteria at 4 to 16 times MIC measured over 6 hrs by time-kill assay; type: functional; procedure, shortened: as §1
[9] = system: Streptococcus pyogenes; assay: Antimicrobial activity against Streptococcus pyogenes ATCC 19615 assessed as reduction in microbial growth measured after 20 hrs by CLSI based broth microdilution method; type: functional
[10] = system: Bacillus subtilis; assay: Antibacterial activity against Bacillus Subtilis assessed as bacterial transcription by measuring delocalization of GFP-tagged RpoC at 1 time MIC incubated for 30 mins by epifluorescence microscopy based analysis; type: functional, organism-based; procedure, shortened: as §3
[11] = system: Staphylococcus aureus; assay: Antimicrobial activity against Staphylococcus aureus ATCC 25923 assessed as reduction in bacterial count below the detectable threshold at 4 to 16 times MIC measured within 2 hrs by time-kill assay; type: functional, organism-based
[12] = system: Streptococcus pneumoniae; assay: Antimicrobial activity against Streptococcus pneumoniae clinical isolate CUHK-X04 assessed as reduction in microbial growth measured after 20 hrs by CLSI based broth microdilution method; type: functional
[13] = system: Staphylococcus aureus; assay: Antimicrobial activity against community-associated methicillin-resistant Staphylococcus aureus USA300 assessed as inhibition of microbial growth at 1 times MIC measured after 2 hrs by time-kill assay; type: functional, organism-based; procedure, shortened: as §1
[14] = system: Staphylococcus saprophyticus; assay: Antimicrobial activity against Staphylococcus saprophyticus ATCC 15305 assessed as reduction in microbial growth measured after 20 hrs by CLSI based broth microdilution method; type: functional
[15] = system: Escherichia coli; assay: Antimicrobial activity against Escherichia coli K12 transformed with pSL103 assessed as reduction in bacterial growth measured after 30 mins; type: functional; details: K12, 0.5 h
[16] = system: Staphylococcus aureus; assay: Antimicrobial activity against Staphylococcus aureus ATCC 25923 assessed as reduction in microbial growth measured after 20 hrs by CLSI based broth microdilution method; type: functional; procedure, shortened: as §2
[17] = system: Staphylococcus aureus; assay: Antimicrobial activity against community-associated methicillin-resistant Staphylococcus aureus USA300 assessed as reduction in bacterial count below the detectable threshold at 4 to 16 times MIC measured after 4 hrs by time-kill assay; type: functional, organism-based; procedure, shortened: as §1
[18] = system: Streptococcus pneumoniae; assay: Antimicrobial activity against Streptococcus pneumoniae NP112 (NR-19213) assessed as reduction in microbial growth measured after 20 hrs by CLSI based broth microdilution method; type: functional
[19] = system: Streptococcus pneumoniae; assay: Antimicrobial activity against Streptococcus pneumoniae clinical isolate CUHK-X02 assessed as reduction in microbial growth measured after 20 hrs by CLSI based broth microdilution method; type: functional
[20] = system: Streptococcus pneumoniae; assay: Antimicrobial activity against Streptococcus pneumoniae clinical isolate CUHK-X03 assessed as reduction in microbial growth measured after 20 hrs by CLSI based broth microdilution method; type: functional
[21] = system: Streptococcus agalactiae; assay: Antimicrobial activity against Streptococcus agalactiae ATCC 12386 assessed as reduction in microbial growth measured after 20 hrs by CLSI based broth microdilution method; type: functional
[22] = system: Escherichia coli; assay: Antimicrobial activity against Escherichia coli ATCC 25922 assessed as reduction in microbial growth measured after 20 hrs by CLSI based broth microdilution method; type: functional; procedure, shortened: as §2
[23] = system: Staphylococcus aureus; assay: Antimicrobial activity against Staphylococcus aureus ATCC 25923 assessed as reduction in bacterial growth at 4 to 16 times MIC measured over 6 hrs by time-kill assay relative to control; type: functional; parameters: scale not given: the % may be the effect or the level left; procedure, shortened: as §1
[24] = system: Streptococcus pneumoniae; assay: Antimicrobial activity against Streptococcus pneumoniae ATCC 49619 assessed as reduction in microbial growth measured after 20 hrs by CLSI based broth microdilution method; type: functional
[25] = system: Pseudomonas aeruginosa; assay: Antimicrobial activity against Pseudomonas aeruginosa ATCC 27853 assessed as reduction in microbial growth measured after 20 hrs by CLSI based broth microdilution method; type: functional; procedure, shortened: as §2
[26] = system: Streptococcus pneumoniae; assay: Antimicrobial activity against Streptococcus pneumoniae clinical isolate CUHK-X01 assessed as reduction in microbial growth measured after 20 hrs by CLSI based broth microdilution method; type: functional
[27] = system: Staphylococcus epidermidis; assay: Antimicrobial activity against Staphylococcus epidermidis ATCC 12228 assessed as reduction in microbial growth measured after 20 hrs by CLSI based broth microdilution method; type: functional
[28] = system: Bacillus subtilis; assay: Antibacterial activity against Bacillus Subtilis assessed as bacterial transcription by measuring subcellular localization of MreB at 1 time MIC incubated for 30 mins by epifluorescence microscopy based analysis; type: functional, organism-based; procedure, shortened: as §3
[29] = system: Staphylococcus aureus; assay: Antimicrobial activity against Staphylococcus aureus ATCC 25923 assessed as reduction in bacterial count at 1 times MIC measured after 4 to 6 hrs by time-kill assay; type: functional, organism-based; details: time 4-6 hrs
[30] = system: Escherichia coli; assay: Upregulation of cat gene transcription level in Escherichia coli K12 transformed with pSL103 at 1/8 to 1/4 times MIC measured after 30 mins; type: functional
Procedure, shortened: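 Cells lysed with lysozyme in TE, total RNA extracted and reverse transcribed. cat transcript quantified by SYBR Green qPCR, 40 cycles, normalised to gyrB by ΔCT. Triplicates, unpaired t-test.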

[31] = system: Enterobacter cloacae; assay: Antimicrobial activity against Enterobacter cloacae ATCC 13047 assessed as reduction in microbial growth measured after 20 hrs by CLSI based broth microdilution method; type: functional; procedure, shortened: as §2
[32] = system: Bacillus subtilis; assay: Antibacterial activity against Bacillus Subtilis assessed as bacterial transcription by measuring delocalization of GFP-tagged RpsB at 1 time MIC incubated for 30 mins by epifluorescence microscopy based analysis; type: functional, organism-based; procedure, shortened: as §3
[33] = system: Staphylococcus aureus; assay: Antimicrobial activity against Staphylococcus aureus ATCC 25923 assessed as inhibition of microbial growth at 1 times MIC measured after 2 hrs by time-kill assay; type: functional, organism-based
[34] = system: Streptococcus pneumoniae; assay: Antimicrobial activity against Streptococcus pneumoniae TCH8431 (HM-145) assessed as reduction in microbial growth measured after 20 hrs by CLSI based broth microdilution method; type: functional

OC(CNCCNc1ccccc1C(F)(F)F)CSc1ccc(C(F)(F)F)cc1 (centres undefined)
Activity [1]: Active
MIC [2]: > 256 µg/mL
MIC [3]: > 256 µg/mL
MIC [4]: 4 µg/mL
IC50 [5]: 142 µM
MIC [6]: 8 µg/mL
Activity [7]: Active
Activity [8]: <200 CFU/ml
MIC [9]: 8 µg/mL
Activity [10]: Active
Activity [11]: Active
MIC [12]: 2 µg/mL
Activity [13]: Active
MIC [14]: 2 µg/mL
MIC [15]: 16 µg/mL (≈ 36.5 µM)
MIC [16]: 4 µg/mL
Activity [17]: Active
MIC [18]: 4 µg/mL
MIC [19]: 4 µg/mL
MIC [20]: 8 µg/mL
MIC [21]: 16 µg/mL
MIC [22]: 64 µg/mL
Activity [23]: 100%
MIC [24]: 1 µg/mL
MIC [25]: > 256 µg/mL
MIC [26]: 1 µg/mL
MIC [27]: 8 µg/mL
Activity [28]: Active
Activity [29]: Active
Activity [30]: Active
MIC [31]: 32 µg/mL
Activity [32]: Active
Activity [33]: Active
MIC [34]: 2 µg/mL
